From paper PMC3861893 (Journal of medicinal chemistry, 2012)

How the values were obtained:
TLR2 = TLR2 (Homo sapiens, UniProt O60603); assay: In cyto europium TRF competition binding assay; conditions: Ki (summary statement), cell line not specified, summary in discussion
[1] = system: antigen-specific CD8+ T cells; assay: In vivo cellular immune response assay; design: species or system C57BL/6 (B6) mice; conditions: for response rate of tetramer positive CD8+ T cells (day 7 = 100%): average, n = 3
Outline: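 Mice aged 6-8 weeks immunized i.v. with 200 μL of 100 μg Trp1455/9M peptide, 50 μg anti-CD40 mAb (FGK-45.5) and 50 μg TLR2 agonist (test compound, Pam2CSK4 or Pam3CSK4). Submandibular blood taken on days 7, 21 and 34, red cells lysed with ammonium chloride. Stained 40 min on ice with anti-CD8a, PE Trp1455/9M/H-2Db tetramer and anti-MHC II. Tetramer+ CD8+ cells gated by flow cytometry; n=3.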

TLR2, sequence (O60603 21-784): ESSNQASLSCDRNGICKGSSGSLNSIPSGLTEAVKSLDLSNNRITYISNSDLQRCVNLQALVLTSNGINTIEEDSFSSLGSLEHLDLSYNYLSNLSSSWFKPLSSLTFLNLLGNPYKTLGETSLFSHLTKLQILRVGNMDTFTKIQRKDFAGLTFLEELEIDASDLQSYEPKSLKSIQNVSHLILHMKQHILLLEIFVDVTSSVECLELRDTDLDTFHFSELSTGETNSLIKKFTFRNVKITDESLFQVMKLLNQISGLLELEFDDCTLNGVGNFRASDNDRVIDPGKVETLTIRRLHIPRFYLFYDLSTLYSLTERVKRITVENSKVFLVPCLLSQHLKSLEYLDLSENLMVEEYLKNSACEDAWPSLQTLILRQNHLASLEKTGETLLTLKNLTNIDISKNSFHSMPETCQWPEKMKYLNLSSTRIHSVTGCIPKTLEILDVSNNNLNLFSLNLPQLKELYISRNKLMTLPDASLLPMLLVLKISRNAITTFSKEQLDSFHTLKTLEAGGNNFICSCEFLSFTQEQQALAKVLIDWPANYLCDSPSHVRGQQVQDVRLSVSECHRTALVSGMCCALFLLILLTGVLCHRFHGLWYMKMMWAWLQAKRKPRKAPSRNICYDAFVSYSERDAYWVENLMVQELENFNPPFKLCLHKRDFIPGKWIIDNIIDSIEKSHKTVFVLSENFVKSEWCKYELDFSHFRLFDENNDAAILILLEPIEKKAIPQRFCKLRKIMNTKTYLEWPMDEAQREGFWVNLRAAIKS

| Structure (SMILES) | Ki (TLR2) | response rate of tetramer positive CD8+ T cells (day 7 = 100%) ([1]; day 21 post-immunization) | response rate of tetramer positive CD8+ T cells (day 7 = 100%) ([1]; day 34 post-immunization) | signs or symptoms of stress or toxicity in mice ([1]; over the course of the experiment (34 days), 50 μg i.v.) |
| --- | --- | --- | --- | --- |
| CCCCCCCCCCCCCCCC(=O)OC[C@H](CSC[C@H](NC(=O)COCC(=O)NCCCOCCOCCOCCCNC(=O)CCSC1CC(=O)N(CCNC(=O)CCCCCN2C(=CC=C3CCCC(C=CC4=[N+](CCCCS(=O)(=O)O)c5ccc(S(=O)(=O)[O-])cc5C4(C)C)=C3Oc3ccc(S(=O)(=O)O)cc3)C(C)(C)c3cc(S(=O)(=O)O)ccc32)C1=O)C(=O)NCC(=O)N[C@H](CO)C(=O)NCCCOCCOCCOCCCNC(=O)COCC(N)=O)OC(=O)CCCCCCCCCCCCCCC (stereo partly shown) [Compound 13, IRDye800CW-Mpr-PEGO-Dhc(Pam2)-Gly-DSer-PEGO-NH2] | < 100 nM | – | – | – |
| CCCCCCCCCCCCCCCC(=O)OC[C@H](CSC[C@H](NC(=O)COCC(=O)NCCCOCCOCCOCCCNC(C)=O)C(=O)NCC(=O)N[C@H](CO)C(=O)NCCCOCCOCCOCCCNC(=O)COCC(N)=O)OC(=O)CCCCCCCCCCCCCCC [Compound 10] | – | 25.7% | 12.7% | No signs or symptoms of stress or toxicity were observed |
